In the array DNA melting data of Ke et al. (doi:10.1101/2024.01.08.574731) one finds folding enthalpy and Tm data, which are given here for 38 sequences.

Series [1] in a line: folding enthalpy; higher = less favourable; fluorescence melt of hairpins on a sequencing array, two-state fit. Particulars: sodium 0.088 M. The method, boiled down: (§1)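 Hairpins were imaged by Cy3 fluorescence on a sequenced MiSeq flow cell with annealed Cy3 and quencher oligos, in 50 mM Na-HEPES pH 8.0, 25 mM NaCl, in 2.5 °C steps up to 60 °C. Bootstrapped two-state fits of normalised signals gave melting temperature and folding enthalpy. Four replicates were combined by inverse variance, and fitted temperatures were raised by 9.35 °C to match UV melts.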

A short description of series [2]: melting temperature; fluorescence melt of hairpins on a sequencing array, two-state fit, raised by 9.35 °C to match UV melts. Particulars: sodium 0.088 M. The procedure, abridged:
as §1

In the case of GATCCTTATTAGGATC ((((((....)))))), in series [1], the folding enthalpy is -37.8 kcal/mol. Also, the Tm in series [2] was 51.7 °C.

With GATCCTTCAGAGGATC ((((((....)))))), the folding enthalpy in series [1] was -48.2 kcal/mol. The Tm in series [2] amounted to 51.6 °C.

Regarding GATCCTTCCAAGGATC ((((((....)))))), the folding enthalpy in series [1] was -47 kcal/mol. Also, the Tm in series [2] is 55.3 °C.

Take GATCCTTCTTAGGATC ((((((....)))))): the folding enthalpy in series [1] is -41.8 kcal/mol. Besides, the Tm in series [2] came out at 52.8 °C.

Regarding GATCCTTGAAAGGATC ((((((....)))))), in series [1], the folding enthalpy was -42.3 kcal/mol. In addition, in series [2], the Tm is 51.9 °C.

As to GATCCTTTAGAGGATC ((((((....)))))), the folding enthalpy in series [1] was -43.7 kcal/mol. The Tm in series [2] was found to be 52.2 °C.

In the case of GATCGAAAAATCGATC ((((((....)))))), the folding enthalpy in series [1] was -25.5 kcal/mol. Moreover, the Tm in series [2] was found to be 43.9 °C.

Regarding GATCGAAACGTCGATC ((((((....)))))), the folding enthalpy in series [1] was -41.4 kcal/mol. Moreover, the Tm in series [2] was 50.3 °C.

As for GATCGAAAGGTCGATC ((((((....)))))), the folding enthalpy in series [1] was -28.7 kcal/mol. Further, the Tm in series [2] turned out to be 47.7 °C.

With GATCGAAATCTCGATC ((((((....)))))), in series [1], the folding enthalpy is -32.7 kcal/mol. The Tm in series [2] worked out at 48.7 °C.

With GATCGAAATGTCGATC ((((((....)))))), the folding enthalpy in series [1] is -36.8 kcal/mol. The Tm in series [2] was 48.7 °C.

With GATCGAACGATCGATC ((((((....)))))), in series [1], the folding enthalpy is -18.9 kcal/mol. For the same sequence, the Tm in series [2] amounted to 52.8 °C.

For GATCGAACGGTCGATC ((((((....)))))), the folding enthalpy in series [1] is -51.2 kcal/mol. Besides, in series [2], the Tm is 51.1 °C.

Take GATCGAACTTTCGATC ((((((....)))))): the folding enthalpy in series [1] was -35.6 kcal/mol. Further, the Tm in series [2] was 53.4 °C.

For the sequence GATCGAAGACTCGATC ((((((....)))))), the folding enthalpy in series [1] was -30.3 kcal/mol. The Tm in series [2] turned out to be 48.5 °C.

As to GATCGAAGATTCGATC ((((((....)))))), in series [1], the folding enthalpy was -35.5 kcal/mol. In series [2], the Tm is 51.4 °C.

For GATCGAAGCCTCGATC ((((((....)))))), the folding enthalpy in series [1] was -33 kcal/mol. Besides, the Tm in series [2] worked out at 50.9 °C.

Consider GATCGAAGTCTCGATC ((((((....)))))), for which the folding enthalpy in series [1] was -35.1 kcal/mol. The Tm in series [2] was 49.2 °C.

For the sequence GATCGAAGTTCGATC ((((((...)))))), in series [1], the folding enthalpy was -38.4 kcal/mol. The Tm in series [2] is 50.3 °C.

With GATCGAAGTTTCGATC ((((((....)))))), in series [1], the folding enthalpy is -44.8 kcal/mol. Moreover, the Tm in series [2] turned out to be 53.5 °C.

For the sequence GATCGAATTTTCGATC ((((((....)))))), the folding enthalpy in series [1] is -36.1 kcal/mol. Moreover, the Tm in series [2] turned out to be 55.1 °C.

As to GATCGACACGTCGATC ((((((....)))))), the folding enthalpy in series [1] was -33.7 kcal/mol. Besides, in series [2], the Tm came to 59.7 °C.

As to GATCGACAGATCGATC ((((((....)))))), the folding enthalpy in series [1] is -16.1 kcal/mol. Further, in series [2], the Tm was 54.8 °C.

On to GATCGACATATCGATC ((((((....)))))), for which the folding enthalpy in series [1] was -43.4 kcal/mol. Besides, the Tm in series [2] is 51.7 °C.

As to GATCGACATCTCGATC ((((((....)))))), the folding enthalpy in series [1] is -36 kcal/mol. For the same sequence, the Tm in series [2] amounted to 50.3 °C.

Turning to GATCGACCGATCGATC ((((((....)))))), the folding enthalpy in series [1] was -25.4 kcal/mol. In series [2], the Tm is 51.6 °C.

Take GATCGACCGTCGATC ((((((...)))))): the folding enthalpy in series [1] is -36 kcal/mol. Further, in series [2], the Tm came out at 49 °C.

For GATCGACCTCTCGATC ((((((....)))))), the folding enthalpy in series [1] is -35.8 kcal/mol. Further, in series [2], the Tm was determined as 50 °C.

For GATCGACGCTCGATC ((((((...)))))), the folding enthalpy in series [1] is -41.3 kcal/mol. Moreover, in series [2], the Tm was determined as 49.6 °C.

On to GATCGACGTTTCGATC ((((((....)))))), for which, in series [1], the folding enthalpy was -42.5 kcal/mol. Besides, the Tm in series [2] turned out to be 50.9 °C.

As to GATCGACTGTTCGATC ((((((....)))))), the folding enthalpy in series [1] is -40.5 kcal/mol. Besides, the Tm in series [2] was 50.6 °C.

On to GATCGAGACTTCGATC ((((((....)))))), for which the folding enthalpy in series [1] was -43.3 kcal/mol. In series [2], the Tm amounted to 57.2 °C.

In the case of GATCGAGAGATCGATC ((((((....)))))), the folding enthalpy in series [1] was -25.6 kcal/mol. The Tm in series [2] came out at 54.7 °C.

With GATCGAGAGCTCGATC ((((((....)))))), the folding enthalpy in series [1] was -36.5 kcal/mol. In series [2], the Tm was 51.8 °C.

For the sequence GATCGAGAGGTCGATC ((((((....)))))), in series [1], the folding enthalpy was -19 kcal/mol. For the same sequence, the Tm in series [2] came to 50.1 °C.

GATCGAGATGTCGATC ((((((....)))))): in series [1], the folding enthalpy was -37 kcal/mol. Besides, the Tm in series [2] came to 52.5 °C.

GATCGAGCCCTCGATC ((((((....)))))): in series [1], the folding enthalpy was -42.1 kcal/mol. In addition, the Tm in series [2] worked out at 56.4 °C.

For GATCGAGCGTCGATC ((((((...)))))), the folding enthalpy in series [1] is -31.7 kcal/mol. In series [2], the Tm is 51 °C.
